# High-throughput results from PubChem.
# A selection: hits, their analogues and other compounds. The true share with any hit is near 2.8%.
# RAM network inh: blocks the yeast RAM network | inhibition, % at 50 µM | 1.8% of 190,000 active | S. cerevisiae dse1pr::URA3 reporter, 5-FOA growth OD615, 2 d; analog-sensitive cbk1-as2 kinase mutant strain;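 active means inhibition above a set limit, 3 SD over mean compound inhibition, cut at about 8.4% in these data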;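 further: 0% = DMSO-only wells with no growth and 100% = 10 µM 1-NA-PP1 full growth; inhibition rescues growth on 5-FOA so higher OD means more RAM inhibition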
# TNAP act hiacc: TNAP (human) activation, high acceptor | activation factor at 20 µM | 200,000 tested, under 10 active | AID 1136 | purified TNAP, CDP-star luminescence, 1 M DEA, 30 min; active compounds read high; 0 = EDTA background, 1 = DMSO-only activity | P05186;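 active means activation factor at least 2 at 20 µM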
# Target sequence (P05186 whole entry, looked up): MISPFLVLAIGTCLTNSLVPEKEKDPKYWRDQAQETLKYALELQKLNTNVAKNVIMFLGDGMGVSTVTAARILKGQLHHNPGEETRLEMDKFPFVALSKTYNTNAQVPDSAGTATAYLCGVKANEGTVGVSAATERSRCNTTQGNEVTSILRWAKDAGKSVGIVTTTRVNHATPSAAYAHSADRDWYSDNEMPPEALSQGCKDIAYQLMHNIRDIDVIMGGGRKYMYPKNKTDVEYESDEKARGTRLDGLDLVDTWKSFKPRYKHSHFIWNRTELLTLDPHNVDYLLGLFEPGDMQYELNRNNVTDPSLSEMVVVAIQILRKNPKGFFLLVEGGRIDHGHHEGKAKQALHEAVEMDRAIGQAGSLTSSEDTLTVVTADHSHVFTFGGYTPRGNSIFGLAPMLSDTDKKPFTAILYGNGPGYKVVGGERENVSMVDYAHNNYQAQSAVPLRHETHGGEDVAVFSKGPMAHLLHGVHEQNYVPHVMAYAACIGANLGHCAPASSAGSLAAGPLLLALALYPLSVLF
#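 Control set: EDTA negative control, DMSO positive control / Assay system: human TNAP / Quantity: TNAP 1/800 final / Evaluation: TNAP activation factor scaled between EDTA and DMSO control wells / Measured by: luminescent substrate turnover signal / Compound dosing: one dose, 20 µM / Times: 30 min enzyme reaction at room temperature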
# Yeast growth inh: reduces growth of yeast BB579 in restrictive medium; S. cerevisiae BB579 growth, OD615, 48 h; inhibition, % at 10 µM; 0.51% of 140,000 active; AID 804;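 active means inhibition above a set limit, 3 SD over the mean compound inhibition, cut at about 44% in these data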
#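 test system = yeast BB579 (DeaD) | buffer or medium = restrictive CSMM-D medium | doses = single compound dose of 10 µM, 0.25% DMSO final | times = 4 h preincubation and 48 h exposure at 30 °C | technique = culture absorbance at 615 nm | benchmarks = amphotericin B 10 µg/mL, positive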
# TNAP inh noacc: inhibitors of human TNAP without phosphate acceptor; AID 1012; 0.26% of 200,000 active; inhibition, % at 20 µM; purified TNAP, CDP-star luminescence, 30 min; P05186;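 active means tissue-nonspecific alkaline phosphatase inhibition above about 50% at 20 µM in the single-dose screen, limit read from the data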;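 further: 0% = DMSO negative control and 100% = EDTA positive control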
# Yeast lifespan up: extends the lifespan of yeast; 0.68% of 130,000 active; inhibition of the nicotinamide effect, % at 10 µM; AID 775; S. cerevisiae growth with nicotinamide, OD615; deaD strain in restrictive glucose medium;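 active means inhibition above a set limit, placed 3 SD over the median of all compounds, cut at about 26% in these data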;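 further: 0% = nicotinamide-treated wells and 100% = cells grown without nicotinamide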
#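 assay system = DeaD-strain S. cerevisiae | measured by = absorbance at 615 nm | probe or stimulus = nicotinamide 1.5 mM | buffer or medium = CSMM-D glucose medium, restrictive | times = 48 h at 30 °C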
# TNAP inh hi DEA: blocks human TNAP under high phosphate acceptor concentration; P05186; purified TNAP, CDP-star luminescence, 1 M DEA; inhibition, % at 20 µM; 0.03% of 200,000 active;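 active means over 50% inhibition of tissue-nonspecific alkaline phosphatase at 20 µM in the single-dose screen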;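 further: plate controls were DMSO wells for no effect and EDTA-quenched wells as full inhibition for full effect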
# The depositor's hits bear a star; . = no result given; ! = not confirmed by another sample.
SMILES,RAM network inh,TNAP act hiacc,Yeast growth inh,TNAP inh noacc,Yeast lifespan up,TNAP inh hi DEA
COc1ccc(-c2c(=O)n(OCc3ccccc3[N+](=O)[O-])c3ccccc3[n+]2[O-])c(OC)c1,2,1,.,-8,.,0
Cc1nc(SCC(=O)NC(=O)NCCC(C)C)c2c(-c3cccs3)csc2n1,4,1,-10,3,6,-2
COc1cc(/C=N/NC(=O)c2cc(C34CC5CC(CC(C5)C3)C4)[nH]n2)ccc1O,0,1,-32,54*,-5,-1
Cc1c(C)n(CC(O)CN2C(=O)c3ccccc3S2(=O)=O)c2ccccc12 (stereo unspecified),1,1,-10,2,-14,-4
CC(C)COc1ccc(S(=O)(=O)NNC(=O)c2cc3ccccc3o2)cc1,1,1,-20,-20,11,2
CN1CCCC(C#CC(O)(c2ccccc2)c2ccccc2)C1 (stereo unspecified),0,1.1,.,-8,.,-5
O=C(CNCc1ccccc1)Nc1ccc(F)cc1,2,0.8,.,-5,.,20
CCc1ccc(NC(=O)CSCc2ccc(C(=O)O)cc2)cc1,3,1.1,.,-9,.,-5
COCCCn1c(SCc2nc3ccccc3c(=O)[nH]2)nc2ccccc2c1=O,9.5*,1,-32,-7,-5,0
O=C(O)c1cc(-c2cccs2)[nH]n1,0,1.1,.,83*,.,-7
CCN1CCCC1CNC(=O)c1ccc(Sc2ccc(F)cc2)c([N+](=O)[O-])c1 (stereo unspecified),2,1,.,-6,.,-4
COc1cc(/C=N/NC(=O)c2cc(-c3ccc4c(c3)OCO4)n[nH]2)ccc1O,5,1,-7,87*,-2,-2
Cc1noc2ncnc(Sc3ccccc3Cl)c12,0,0.9,61*,3,-1,7
Cc1cccc(N(CC(=O)NCCSc2nc3ccccc3s2)S(=O)(=O)c2ccccc2)c1,11*,1,-31,1,-1,-4
Cc1[nH]n(-c2ccccc2)c(=O)c1N=Nc1nccs1,2,0.8,-39,30,34*,23
O=C(c1ccc(Cn2c(=S)[nH]c3ccc(N4CCOCC4)cc3c2=O)cc1)N1CCN(c2ccc(F)cc2)CC1,4,1,.,-22,.,-5
O=C(Nc1cc(Cl)ccc1Cl)C1CC(=O)N(c2ccc(Br)cc2)C1 (stereo unspecified),4,1,-6,-4,-3,-1
CCCc1cc(C(=O)NC2CCCC2)no1,2,1,-1,-3,-9,2
Cc1cc(C(N)=O)c2cc(Br)ccc2n1,0,1,-6,-12,-3,0
Cc1[nH]c2ccc(-c3n[nH]c(=S)n3-c3ccccc3)cc2c1C,4,1.1,-23,-11,1,-7
COc1cc(NC(=O)COC(=O)/C=C/c2ccc(Cl)cc2Cl)cc(OC)c1,9.5*,1,-39,-3,4,-2
CN(C)C(CNC(=O)CNC(=O)c1ccc(Br)cc1)c1ccccc1 (stereo unspecified),1,1.1,.,-12,.,-6
Cc1nc2c(C#N)cnn2c2c1CCN2CC1CCCO1 (stereo unspecified),1,1,.,-6,.,2
Cc1ccccc1C(=O)NNC(=S)NC(=O)COc1ccccc1,4,1.1,70*,-7,12,-9
c1ccc(C2=Nn3c(nnc3-c3ccco3)SC2)cc1,9.3*,1,.,-3,.,-2
SMILES,RAM network inh,TNAP act hiacc,Yeast growth inh,TNAP inh noacc,Yeast lifespan up,TNAP inh hi DEA
CCn1ncc(/C=N/NC(=O)c2ccc3c(c2)OCO3)c1C,1,1,-11,-14,120*,-4
COc1cc(NS(=O)(=O)c2ccc(N/C=C(\C#N)c3nc4cc(Cl)ccc4o3)cc2)nc(OC)n1,9.1*,1.1,-79,-8,3,-5
CCCCC(=O)NC(=S)Nc1cccc(Cl)c1N1CCCCC1,6,1,-47,-10,29*,-2
O=c1c2sc(-c3ccccc3)cc2nc2n1CCC2,5,1,83*,-7,.,0
COc1c(Cl)cc(Cl)cc1C(=O)n1nc(C)cc1C,2,1.1,0,-5,.,-6
CCn1c(SCC(=O)Nc2nc3ccc(C)cc3s2)nc2c(c1=O)SC(C)C2 (stereo unspecified),10*,1,-64,-5,21,-1
CCOC(=O)N1CCN(C(=O)COc2ccc(S(=O)(=O)NC(C)C)cc2)CC1,.,1,.,-16,.,-4
O=C1CN(C(=O)CSc2nnnn2-c2ccc(Cl)cc2)c2ccccc2N1,0,1.1,-43,5,-12,-8
Oc1c(CN2CCc3ccccc3C2)cc(Cl)c2cccnc12,-2,1.1,99*,-8,-15,-6
O=C(CCN1C(=O)/C(=C/c2ccccc2)SC1=S)NNC(=O)c1ccncc1,8.8*,1,.,-78,.,0
O=C1NN(c2ccc(F)cc2)C(=O)/C1=C\C=C\c1ccco1,4,0.9,-14,8,32*,12
C=CCSc1n[nH]c(-c2ccc(OC)cc2)n1,0,1,-17,80*,-19,-3
S=C(NCC1CCCO1)Nc1ccccc1 (stereo unspecified),2,1,.,-8,.,-5
O=C(O)c1cc(-c2ccco2)nc2ccc(Br)cc12,2,1,-30,-5,36*!,-2
O=c1c2ccccc2nc2c3ccccc3c(Cl)nn12,3,1,.,-6,.,-4
N#CC1(Cc2ccccc2)c2ccccc2C=CN1C(=O)c1ccccc1 (stereo unspecified),8.7*,1,-15,-2,-5,-1
COc1cc(OC)c(OC)cc1/C=N/NC(=O)c1cc(-c2cccn2C)n[nH]1,2,0.9,-30,85*,-7,10
COc1ccccc1NC(=O)c1ccc(COc2ccc3c(c2)CCC3)cc1,8,1,-42,-15,9,-1
